From ChEMBL document CHEMBL1649405, “Structure-activity relationships study of 6-chloro-4-(2-chlorophenyl)-3-(2-hydroxyethyl) quinolin-2(1H)-one derivatives as novel non-nucleoside anti-hepatitis B virus agents” (Eur J Med Chem, 2011)
Calls of active or inactive are those of the source. The calls are words filed in the database; no cut-off is given here.

Key:
Hepatitis B virus [1] = experiment: Antiviral activity against Hepatitis B virus infected in human HepG2(2.2.15) cells assessed as inhibition of viral surface antigen secretion after 6 days by ELISA; assay type: functional, organism-based; conditions: HepG2 2.2.15, 144 h
Method in brief: (§1)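 HepG 2.2.15 cells in DMEM with 10% FBS, 37 °C, 5% CO2. Treated for 6 days with refeeding every other day. Culture medium centrifuged at 6000 g to clear debris. HBeAg or HBsAg measured by quantitative ELISA on a microplate reader. IC50 = concentration giving 50% inhibition of secretion. Mean of two independent experiments.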

Hepatitis B virus [2] = experiment: Antiviral activity against Hepatitis B virus infected in human HepG2(2.2.15) cells assessed as inhibition of viral e antigen secretion after 6 days by ELISA; assay type: functional, organism-based; conditions: HepG2 2.2.15, 144 h; method in brief: as §1
[3] = Cytotoxicity against human HepG2(2.2.15) cells; assay type: cell-based
Method in brief: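 HepG 2.2.15 cells in DMEM with 10% FBS, 37 °C, 5% CO2. CC50 = concentration killing 50% of cells. Mean of two independent experiments.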

[4] = Selectivity index, ratio of CC50 for human HepG2(2.2.15) cells to IC50 for Hepatitis B virus infected in human HepG2(2.2.15) cells assessed as inhibition of viral surface antigen secretion; assay type: functional
Method in brief: (§2)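 Ratio of CC50 in HepG 2.2.15 cells to the IC50 for HBeAg or HBsAg secretion. Both values come from ELISA and cytotoxicity runs on the same cell line. Each input is the mean of two independent experiments.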

[5] = Selectivity index, ratio of CC50 for human HepG2(2.2.15) cells to IC50 for Hepatitis B virus infected in human HepG2(2.2.15) cells assessed as inhibition of viral e antigen secretion; assay type: functional; method in brief: as §2
Hepatitis B virus [6] = experiment: Antiviral activity against Hepatitis B virus infected in human HepG2(2.2.15) cells assessed as inhibition of viral DNA replication after 6 days by PCR analysis; assay type: functional, organism-based
Method in brief: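 HepG 2.2.15 cells in DMEM with 10% FBS, 5 mM L-glutamine, penicillin/streptomycin, 37 °C, 5% CO2; seeded 5 × 10^5 per well, medium changed every 2 days. Compound added after 6 days, refed every other day for 6 more days. HBV DNA by real-time PCR against a cloned HBV plasmid standard series. IC50 = 50% inhibition. Mean of two independent experiments.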

Nucleic Acid [7] = experiment: Increase of enhancer 1 transcriptional activity in HBV infected in human HepG2(2.2.15) cells transfected with pGL3 at 0.02 mM by luciferase reporter gene assay relative to mock-treated control; assay type: cell-based; conditions: Hepatitis B virus
Method in brief: (§3)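 HepG2 cells transfected with pGL3-based firefly luciferase constructs carrying HBV promoter or enhancer elements; pGL3 Basic as control, phRL-CMV Renilla as internal control. Treated with 0.02 mM; read by dual-luciferase assay. Fold activity = treated promoter activity / mock-treated activity. Triplicate samples.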

Nucleic Acid [8] = experiment: Increase of enhancer 2 transcriptional activity in HBV infected in human HepG2(2.2.15) cells transfected with pGL3 at 0.02 mM by luciferase reporter gene assay relative to mock-treated control; assay type: cell-based; conditions: Hepatitis B virus; method in brief: as §3
Nucleic Acid [9] = experiment: Increase of core/pregenomic factor transcriptional activity in HBV infected in human HepG2(2.2.15) cells transfected with pGL3 at 0.02 mM by luciferase reporter gene assay relative to mock-treated control; assay type: cell-based; conditions: Hepatitis B virus; method in brief: as §3
Nucleic Acid [10] = experiment: Increase of X promoter transcriptional activity in HBV infected in human HepG2(2.2.15) cells transfected with pGL3 at 0.02 mM by luciferase reporter gene assay relative to mock-treated control; assay type: cell-based; conditions: Hepatitis B virus; method in brief: as §3
Nucleic Acid [11] = experiment: Increase of preS1 promoter transcriptional activity in HBV infected in human HepG2(2.2.15) cells transfected with pGL3 at 0.02 mM by luciferase reporter gene assay relative to mock-treated control; assay type: cell-based; conditions: Hepatitis B virus; method in brief: as §3
[12] = Cytotoxicity against human HepG2(2.2.15) cells assessed as cell viability at 0.02 mM after 48 hrs by MTT assay; assay type: cell-based; conditions: read-out: Activity
[13] = Cytotoxicity against human HepG2(2.2.15) cells assessed as cell viability at 0.02 mM after 72 hrs by MTT assay; assay type: cell-based; conditions: read-out: Activity
Nucleic Acid [14] = experiment: Inhibition of preS2 promoter transcriptional activity in human HepG2 cells transfected with pGL3 at 0.02 mM by luciferase reporter gene assay relative to mock-treated control; conditions: Hepatitis B virus
[15] = Hepatitis B virus, HepG2 2.2.15, 144 h, read-out: IC50

Row | Structure (SMILES) | IC50 (Hepatitis B virus [1]) [µM] | IC50 (Hepatitis B virus [2]) [µM] | CC50 [3] [µM] | Selectivity Index [4] | Selectivity Index [5] | IC50 (Hepatitis B virus [6]; hepg2 2.2.15) | IC50 (Hepatitis B virus [6]; [15]) [µM] | fold change (FC) (Nucleic Acid [7]) | fold change (FC) (Nucleic Acid [8]) | fold change (FC) (Nucleic Acid [9]) | fold change (FC) (Nucleic Acid [10]) | fold change (FC) (Nucleic Acid [11]) | viability at 48 h, 20 µM [12] [%] | viability at 72 h, 20 µM [13] [%] | inhibition (Nucleic Acid [14])
1 | O=C(/C=C/c1ccc(C(F)(F)F)cc1)OCCc1c(-c2ccccc2Cl)c2cc(Cl)ccc2[nH]c1=O | 230 | 19 | > 1400 | >6.1 | >73 | Not Active |  |  |  |  |  |  |  |  | 
2 | O=C(/C=C/c1cccc(C(F)(F)F)c1)OCCc1c(-c2ccccc2Cl)c2cc(Cl)ccc2[nH]c1=O | 58 | 22 | > 1400 | >24 | >63 |  | 410 |  |  |  |  |  |  |  | 
3 | O=C(/C=C/c1ccc2c(c1)OCO2)OCCc1c(-c2ccccc2Cl)c2cc(Cl)ccc2[nH]c1=O | 150 | 220 |  | >8.1 | >5.4 |  | 160 |  |  |  |  |  |  |  | 
4 | COc1cccc(/C=C/C(=O)OCc2c(-c3ccccc3Cl)c3cc(Cl)ccc3[nH]c2=O)c1 | 11 | 18 | > 1800 | >170 | >100 |  | 160 |  |  |  |  |  |  |  | 
5 | COc1cccc(/C=C/C(=O)OCCc2c(-c3ccccc3Cl)c3cc(Cl)ccc3[nH]c2=O)c1 | 10 | 26 | > 1300 | >135 | >51 |  | 45 | 12 | 14 | 4 | 4 | 4 | 95.2 | 80.4 | Active
6 | COc1cccc(/C=C/C(=O)OCCCc2c(-c3ccccc3Cl)c3cc(Cl)ccc3[nH]c2=O)c1 | 20 | 28 | > 1100 | >55 | >39 | Not Active |  |  |  |  |  |  |  |  | 
7 | COc1ccc(/C=C/C(=O)OCCc2c(-c3ccccc3Cl)c3cc(Cl)ccc3[nH]c2=O)cc1 | 490 | 48 | > 1200 | >2.5 | >25 | Not Active |  |  |  |  |  |  |  |  | 
8 | COCC(=O)OCCc1c(-c2ccccc2Cl)c2cc(Cl)ccc2[nH]c1=O | 32 | > 74 | 74 | 1.4 | <1 |  |  |  |  |  |  |  |  |  | 
9 | O=C(/C=C/c1cccc(F)c1)OCCc1c(-c2ccccc2Cl)c2cc(Cl)ccc2[nH]c1=O | 33 | 27 | > 1600 | >48 | >58 |  | 110 |  |  |  |  |  |  |  | 
10 | O=C(OCCc1c(-c2ccccc2Cl)c2cc(Cl)ccc2[nH]c1=O)C1CCCC1 | 46 | 46 | 46 | 1 | 1 |  |  |  |  |  |  |  |  |  | 
11 | O=C(OCCc1c(-c2ccccc2Cl)c2cc(Cl)ccc2[nH]c1=O)c1ccc([N+](=O)[O-])cc1 | 1200 | 1600 | 1600 | 1.4 | 1 |  |  |  |  |  |  |  |  |  | 
12 | COc1ccc(/C=C/C(=O)OCCc2c(-c3ccccc3Cl)c3cc(Cl)ccc3[nH]c2=O)cc1OC | 21 | 57 | > 1200 | >58 | >21 | Not Active |  |  |  |  |  |  |  |  | 
13 | CC(=O)NCC(=O)OCCc1c(-c2ccccc2Cl)c2cc(Cl)ccc2[nH]c1=O | 74 | > 110 | 110 | 1.4 | <1 |  |  |  |  |  |  |  |  |  | 
14 | O=C(/C=C/c1cccnc1)OCCc1c(-c2ccccc2Cl)c2cc(Cl)ccc2[nH]c1=O | 34 | 2200 | 39 | 1.1 | <1 |  |  |  |  |  |  |  |  |  | 
15 | N#CCC(=O)OCCc1c(-c2ccccc2Cl)c2cc(Cl)ccc2[nH]c1=O | 75 | > 100 | 100 | 1.3 | <1 |  |  |  |  |  |  |  |  |  | 
